Assay outcomes: PubChem BioAssay, several laboratories
PostGolgi ctrl: yeast control strain growth, post-Golgi counter-screen; efflux-deficient yeast background strain, growth absorbance A615, 16 h; inhibition, % at 10 µM; actives 5% (n = 98,000); AID 738
PLAP activator: activators of human placental alkaline phosphatase. purified PLAP enzyme, luminescent substrate read-out; stronger effect = higher value. activation fold at 20 µM. actives 1.2% (n = 96,000). AID 696; in the data active means activation fold above about 2
HePTP inhibitor: inhibitors of human HePTP phosphatase; inhibition, % at 20 µM; recombinant HePTP phosphatase activity, OD absorbance; actives 0.64% (n = 110,000); P35236; AID 521; in the data active means inhibition above about 50%;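 further: plate controls were vehicle for no effect and reference inhibitor for full effect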
Target sequence (P35236 whole entry, looked up): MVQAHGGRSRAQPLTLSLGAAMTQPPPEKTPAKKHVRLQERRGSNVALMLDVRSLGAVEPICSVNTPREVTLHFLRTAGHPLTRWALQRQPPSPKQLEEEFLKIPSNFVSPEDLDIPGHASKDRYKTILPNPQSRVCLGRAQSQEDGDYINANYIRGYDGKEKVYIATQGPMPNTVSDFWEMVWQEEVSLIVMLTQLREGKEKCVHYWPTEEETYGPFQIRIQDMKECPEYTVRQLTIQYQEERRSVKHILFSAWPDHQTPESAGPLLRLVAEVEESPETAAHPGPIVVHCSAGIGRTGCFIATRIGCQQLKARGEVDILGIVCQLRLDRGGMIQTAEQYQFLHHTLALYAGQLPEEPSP
tolC growth inh: blocks growth of E. coli BW25113 tolC mutant; AID 573; growth inhibition, % at 10 µM (by protocol); actives 2.2% (n = 65,000); OD615;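 active means growth inhibition at or above a cutoff equal to the mean over every tested compound plus 3 SD, cut at about 60% in these data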;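 further: growth measured after 20 h incubation at 37 °C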
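Signal: optical density read at 615 nm; Assay system: E. coli ΔtolC::kan strain BW25113; Times: 20 h incubation with compound, 37 °C; Dosing: 10 µM final, single dose.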
PostGolgi yeast: growth inhibition of a yeast mutant, post-Golgi transport screen | actives 0.9% (n = 98,000) | inhibition, % at 10 µM | post-Golgi transport phenotypic cell assay;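 further: yeast cells grown in 1536-well plates; yeast grown about 18 h at 30C before absorbance read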
E coli WT exp: growth inhibitors of E. coli BW25113 wild type | actives 0.15% (n = 98,000) | AID 710 | growth inhibition, % at 100 µM | OD600 absorbance;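 active means growth inhibition above about 50% at one test dose, limit read from the data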;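 further: growth measured after 20 h incubation at 37 °C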
Numbers without * were called inactive. Hits are enriched below; roughly 5.4% of the tested compounds scored in any of these assays. Unless noted, no stated cut-off is given here; in the data, active means inhibition above about 30%; inactive means the rest.

For O=C1C2=C(Nc3ccccc3SC2c2ccc3c(c2)OCO3)c2ccccc21 (stereo unspecified) the results were HePTP inhibitor 4.7.
`O=C1CS/C(=N\N=C\c2cn(Cc3ccc(Cl)cc3Cl)c3ccccc23)N1` gave HePTP inhibitor 66.0*.
Screening CC(C)(C)NC(=O)NC(=O)CN1CCN(c2ncc(C(F)(F)F)cc2Cl)CC1 returned PostGolgi ctrl 32.1*, PLAP activator 1.6, PostGolgi yeast -2.9 and E coli WT exp 1.0.
For Cc1cccc(Nc2ncnc3nc[nH]c23)c1 the results were PostGolgi ctrl -3.4, HePTP inhibitor 2.3, tolC growth inh -4.9, PostGolgi yeast 3.2 and E coli WT exp 1.0.
Cc1ccc(C(=O)Nc2c(C(=O)Nc3ccccc3)cnn2-c2ccccc2)cc1 was read as HePTP inhibitor -2.3.
Screening COc1cc(/C=N/NC(N)=S)ccc1OC(=O)c1ccc(C)cc1 returned PostGolgi ctrl 52.5*, PLAP activator 1.1, PostGolgi yeast 0.3 and E coli WT exp -2.0.
Screening CCN(C(=O)c1cc2cc3ccc(C)cc3nc2o1)c1ccc(OC)cc1 returned PostGolgi ctrl 17.0, PLAP activator 1.5, HePTP inhibitor -3.4, tolC growth inh 72.1*, PostGolgi yeast 6.6 and E coli WT exp -15.0.
`CCCC(=O)Nc1nc2ccc(Cl)cc2s1` gave HePTP inhibitor -13.3.
Screening CCOC(=O)c1c(NC(=O)c2ccc([N+](=O)[O-])cc2)sc(C(=O)N2CCCCCC2)c1C returned HePTP inhibitor 4.2.
`COc1cccc(-c2cnc(NCc3cc(Cl)ccc3O)n2C)c1` gave PostGolgi ctrl 71.0*, HePTP inhibitor 3.4, tolC growth inh -20.5, PostGolgi yeast -7.1 and E coli WT exp 21.0.
`Nc1ccc(S(=O)(=O)O)c2cccc(O)c12` gave HePTP inhibitor 103.2*.
COCCCNC(=O)c1ccc2c(=O)n(CC3CCCO3)c(=S)[nH]c2c1 (stereo unspecified) was read as PostGolgi ctrl 15.7, PLAP activator 0.9, PostGolgi yeast 9.2 and E coli WT exp -4.0.
`CC(C)NC(=O)c1sc2nc3c(c(-c4cccs4)c2c1N)CN(C)CC3` gave PostGolgi ctrl 16.9, PLAP activator 2*, PostGolgi yeast -1.0 and E coli WT exp 2.0.
For COc1ccc(Oc2c(-c3ccc(O)cc3O)n[nH]c2C)cc1 the results were PostGolgi ctrl 0.6, PLAP activator 1.8, HePTP inhibitor 9.5, tolC growth inh 53.8, PostGolgi yeast -0.2 and E coli WT exp 17.0.
`Brc1ccc(OCc2ccccc2)c(CNCc2ccncc2)c1` gave PostGolgi ctrl 94.9*, PLAP activator 1.3, PostGolgi yeast 101.3* and E coli WT exp 13.0.
CCc1cccc(NC(=O)CSCc2cc(=O)[nH][nH]2)c1 was read as PostGolgi ctrl 7.2, PLAP activator 2.5*, PostGolgi yeast 3.3 and E coli WT exp 9.0.
Screening CC1CCCCN1C(=O)Cn1cc(/C=C2/C(=O)Nc3ccccc32)c2ccccc21 (stereo unspecified) returned PostGolgi ctrl 76.6*, PLAP activator 1.2, PostGolgi yeast 60.8* and E coli WT exp -15.0.
`Cc1cccc(NC(=O)c2sc3nc4c(c(-c5cccs5)c3c2N)CN(C)CC4)c1` gave PostGolgi ctrl 5.4, PLAP activator 1.7, PostGolgi yeast 9.9 and E coli WT exp -2.0.
O=C(O)CCCN1C(=O)C(=O)/C(=C(/O)c2ccccc2)C1c1cccc([N+](=O)[O-])c1 (stereo unspecified) was read as HePTP inhibitor 3.3.
For COc1cccc(-c2nc(CS(=O)(=O)CC(=O)NCc3ccccc3OC)c(C)o2)c1 the results were PostGolgi ctrl 2.0, HePTP inhibitor -6.4, tolC growth inh -7.7, PostGolgi yeast -0.2 and E coli WT exp 0.0.
Cc1ccc(C(=O)CSC2=NC(N)=C(C#N)C3(CCCCC3)C2C(N)=O)cc1 (stereo unspecified) was read as PostGolgi ctrl 1.0, PLAP activator 1.3, HePTP inhibitor 2.8, tolC growth inh 18.2, PostGolgi yeast 2.6 and E coli WT exp -4.0.
COc1cc(CC(=O)O)c(C(C)=O)cc1OC was read as PostGolgi ctrl 5.5, PLAP activator 0.8, HePTP inhibitor -4.8, tolC growth inh 6.7, PostGolgi yeast -4.0 and E coli WT exp -1.0.
`O=C(Nc1cc(Cl)ccc1O)C1CCCO1` (stereo unspecified) gave PostGolgi ctrl 37.7*, PLAP activator 0.9, HePTP inhibitor 6.8, tolC growth inh -11.7, PostGolgi yeast -2.4 and E coli WT exp 8.0.
Screening O=C(Nc1ccc(N2CCOCC2)c(Cl)c1)c1ccccc1F returned PostGolgi ctrl -0.6, PLAP activator 0.8, PostGolgi yeast 5.8 and E coli WT exp 4.0.
`OC1(c2cn(Cc3ccccc3)nn2)CCCCC1` gave PostGolgi ctrl 38.2*, PLAP activator 0.9, HePTP inhibitor 0.4, tolC growth inh -6.8, PostGolgi yeast -0.2 and E coli WT exp 5.0.
Screening c1nc(NCCN2CCOCC2)c2sc3nc(N4CCOCC4)c4c(c3c2n1)CCC4 returned PLAP activator 1.6, HePTP inhibitor 9.2 and tolC growth inh 12.6.
O=C(O)CCCN1C(=O)/C(=C/c2cccc(F)c2)SC1=S was read as HePTP inhibitor 3.8.
Screening COc1ccccc1N1CCN(C(=O)c2cc(C3CC3)on2)CC1 returned PostGolgi ctrl 3.5, PLAP activator 1.3, HePTP inhibitor 4.7, tolC growth inh 1.9, PostGolgi yeast 9.3 and E coli WT exp -4.0.
For Cc1nc2ccc(C(C(F)(F)F)(C(F)(F)F)C(F)(F)F)cc2[nH]1 the results were PostGolgi ctrl 66.4*, PLAP activator 1.3, HePTP inhibitor 8.3, tolC growth inh 99.5*, PostGolgi yeast 8.0 and E coli WT exp 3.0.
O=C(COc1ccccc1)Nc1ccccc1N1CCCCC1 was read as PostGolgi ctrl 11.2, PLAP activator 1.1, HePTP inhibitor -0.6, tolC growth inh 91.8*, PostGolgi yeast 13.7 and E coli WT exp 6.0.
`COc1ccc(/C=N/NC(=O)c2ccn[nH]2)cc1COc1ccc(F)cc1` gave PostGolgi ctrl -2.5, PLAP activator 1.1, PostGolgi yeast -6.0 and E coli WT exp -1.0.
For O=C(O)c1ccccc1SC1CC(=O)N(c2ccc([N+](=O)[O-])cc2)C1=O (stereo unspecified) the results were HePTP inhibitor -8.2.
For CCOC(=O)CSc1nc(N)c(C#N)c(-c2cccs2)c1C#N the results were PostGolgi ctrl 6.7, PLAP activator 1, HePTP inhibitor 2.1, tolC growth inh -0.8, PostGolgi yeast -0.6 and E coli WT exp -3.0.
